The values below come from ChEMBL document CHEMBL2010778, “Thiadiazoles as new inhibitors of diacylglycerol acyltransferase type 1” (Bioorg Med Chem Lett, 2012).

Data set [1] has as its target T1, Diacylglycerol O-acyltransferase 1 (Homo sapiens, UniProt O75907).
T1 sequence (O75907 whole entry): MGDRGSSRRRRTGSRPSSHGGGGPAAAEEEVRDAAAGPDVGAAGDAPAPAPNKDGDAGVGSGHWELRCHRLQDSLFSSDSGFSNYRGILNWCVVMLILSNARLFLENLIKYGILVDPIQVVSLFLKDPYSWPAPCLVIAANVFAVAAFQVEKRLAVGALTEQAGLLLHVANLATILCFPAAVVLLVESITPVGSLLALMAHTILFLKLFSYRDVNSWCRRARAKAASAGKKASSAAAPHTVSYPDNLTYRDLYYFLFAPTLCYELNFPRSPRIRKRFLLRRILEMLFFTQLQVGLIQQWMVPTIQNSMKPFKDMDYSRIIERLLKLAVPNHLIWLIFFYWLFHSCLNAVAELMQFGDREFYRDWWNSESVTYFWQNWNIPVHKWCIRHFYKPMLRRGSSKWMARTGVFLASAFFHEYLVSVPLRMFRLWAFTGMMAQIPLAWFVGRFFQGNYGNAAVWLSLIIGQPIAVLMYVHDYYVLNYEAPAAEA
In words: Inhibition of human recombinant DGAT1 expressed in baculovirus infected Sf9 cells after 60 mins by scintillation counting method.

Data set [2] is described as follows: Metabolic stability in human hepatic microsomes assessed as compound metabolism after 20 mins. The format is ADME. The note with it: liver microsomes, read-out: Drug metabolism. The method in brief:
(§1)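 Compound was incubated for 20 min with human or mouse hepatic microsomal fraction. % liability is the disappearance of parent compound at the end of the incubation.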

Data set [3] is described as follows: Plasma concentration in C57BL/6J mouse at 1 mg/kg, po administered 1 hr before lipid challenge measured after 1 hr post dose. In kind it is ADME, organism-based. Also on record: dose 1 mg/kg, route oral.
Data set [4] in a line: Metabolic stability in mouse hepatic microsomes assessed as compound metabolism after 20 mins. The format is ADME. The following applies: liver microsomes, read-out: Drug metabolism. The method in brief: as §1
Background: Microsomes from liver hold many membrane-bound enzymes, among them those of drug oxidation.

Data set [5] concerns Mus musculus. Kind of data set: Antihyperlipidemic activity in C57BL/6J mouse assessed as inhibition of rise in plasma triglyceride level at 1 mg/kg, po administered 1 hr before lipid challenge. The format is functional. The method in brief: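 Fasted male C57Bl/6J mice (n = 10/group) were dosed orally at 1 mg/kg in 0.5% methylcellulose/1% DMSO (10 mL/kg), 1 h before a 100 µL corn oil or water bolus. Blood was taken by intracardiac puncture under isoflurane 1 h after the challenge, and plasma triglycerides were measured with a commercial kit. Inhibition of the TG rise was assessed against vehicle by one-way ANOVA with Dunnett test.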

The nature of data set [6]: Permeability across human Caco2 cell membrane. The format is ADME, cell-based. The note with it: Caco-2, read-out: permeability. (In general: Caco-2 cells form a polarised layer with tight junctions and transporters.)

Molecules are shown by their SMILES. A value given as a limit tells only on which side of the number the result lay.

The IC50 is the concentration that inhibits the measured activity by half. With `CS(=O)(=O)c1nnc(NC(=O)c2ccc([C@H]3CC[C@H](CC(=O)O)CC3)cc2)s1`, in data set [1], the IC50 was over 10 µM.
What is called inhibition in vivo is the drop in the measured response relative to a control, in per cent. As for `O=C(O)C[C@H]1CC[C@H](c2ccc(C(=O)Nc3nnc(Cc4ccccc4)s3)cc2)CC1`, the metabolised at 20 min came to 0% in data set [2] and 5% in data set [4]. The same compound registered a concentration at 1 h in data set [3] of 79.1 ng/mL. Also, the inhibition in vivo at 1 mg/kg in data set [5] is 95%. Besides, the Papp in data set [6] is 11.2 ×10⁻⁶ cm/s.
On to `O=C(O)C[C@H]1CC[C@H](c2ccc(C(=O)Nc3nnc(Cc4cccc(F)c4)s3)cc2)CC1`, for which the metabolised at 20 min in data set [2] worked out at 1%; in data set [4] it was 10%. Also, in data set [5], the inhibition in vivo at 1 mg/kg came out at 107%. In data set [6], the Papp was 12 ×10⁻⁶ cm/s.
Taken in the same sequence, the figures for `O=C(O)C[C@H]1CC[C@H](c2ccc(C(=O)Nc3nnc(Cc4ccccc4F)s3)cc2)CC1` were 0%, 4%, 120% and 7.5 ×10⁻⁶ cm/s.
As to `O=C(O)C[C@H]1CC[C@H](c2ccc(C(=O)Nc3nnc(Cc4cccc(Cl)c4)s3)cc2)CC1`, the figures for the metabolised at 20 min in data set [2] and in data set [4] were 6% and 14%, respectively. In addition, in data set [5], the inhibition in vivo at 1 mg/kg was 101%. Besides, the Papp in data set [6] stood at 8 ×10⁻⁶ cm/s.
As to `CC(C)[C@H](NC(=O)c1ccc(-c2ccc(Nc3nnc(Cc4ccccc4)s3)cc2)cc1)C(=O)O`, in data set [6], the Papp is 0.04 ×10⁻⁶ cm/s.
As to `CN(C(=O)c1ccc([C@H]2CC[C@H](CC(=O)O)CC2)cc1)c1nnc(Cc2ccccc2)s1`, in data set [1], the half-inhibitory concentration (IC50) is over 10 µM.
The same measure, in the same setting: in the case of `O=C(O)CC1CCC(c2ccc(Nc3nnc(Cc4ccccc4)s3)cc2)CC1` (mixture of isomers) it was over 10 µM.
